Assay outcomes from PubChem BioAssay.
Env fusion inh: inhibitors of HIV Env-mediated cell fusion. HeLa-JRFL Env/CEM21 cell fusion, luciferase. inhibition, % at 12.3 µM. 360,000 tested, 1.1% active;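 active = mean replicate inhibition score of at least 50 and every replicate individually at or above 50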
miR122 inh: inhibitors of miR-122 in Huh7 cells | activation (reporter increase), % at 12.5 µM | 340,000 tested, 0.3% active | Huh7 miR-122 Renilla luciferase sensor, 48 h; neutral wells = 0, positive control = 100;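 active = mean replicate activation score at least 90 and every replicate individually at or above 90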;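 also: higher luciferase means less miR-122 activity so hits act as miR-122 inhibitors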
dFosB act: activators of mouse delta FosB homodimer; purified delta FosB, TAMRA-CDK5 oligo fluorescence polarization; percent of positive-control signal above neutral wells; activation, % at 25 µM; 340,000 tested, 0.99% active; AID 493131;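 active = mean activation above about 17%, with every replicate also reaching it, limit read from the data, passing the limit was not always enough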
Rtt109 HAT inh: blocks Candida albicans Rtt109/Vps75 acetyltransferase activity; Q5AAJ8; purified Rtt109/Vps75, ThioGlo CoA-SH fluorescence, 4 h; inhibition, % at 34.9 µM; 330,000 tested, 0.16% active; AID 540336;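 active = inhibition of at least 50% in every replicate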
Target sequence (Q5AAJ8 whole entry, looked up): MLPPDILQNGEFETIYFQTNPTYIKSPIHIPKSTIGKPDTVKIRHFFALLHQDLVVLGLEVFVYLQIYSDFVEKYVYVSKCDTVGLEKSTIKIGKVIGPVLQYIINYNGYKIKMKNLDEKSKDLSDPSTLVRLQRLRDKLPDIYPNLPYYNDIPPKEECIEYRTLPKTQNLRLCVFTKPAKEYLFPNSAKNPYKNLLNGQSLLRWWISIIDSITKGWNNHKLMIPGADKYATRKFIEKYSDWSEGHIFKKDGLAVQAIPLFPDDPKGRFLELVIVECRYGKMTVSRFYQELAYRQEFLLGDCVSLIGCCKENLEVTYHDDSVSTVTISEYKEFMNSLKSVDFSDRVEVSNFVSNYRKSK
INS-1E GSIS act: GLuc luminescence reporter in INS-1E cells, primary screen for activators of glucose-dependent secretion of insulin; INS-1E GLuc reporter insulin secretion, 2-3 h; activation, % at 16.6 µM; 370,000 tested, 0.61% active;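 active = lowest replicate activation of at least 40%, so every replicate reaches that level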
Cneo AK release: causes C. neoformans cell lysis; adenylate kinase release luminescence, 4 h; normalised: neutral wells 0, clomiphene wells 100; lysis activity, % at 15 µM; 360,000 tested, 0.2% active; AID 651654;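 active = mean lysis activity across replicates of at least 80%, whatever share of replicates individually reach that level; inactive = mean lysis activity below 80%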
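read-out = cell lysis signal | test system = log-phase Cryptococcus neoformans yeast cells | input = cells at 5 × 10^6 per mL | medium = fresh YPD growth medium | signal = luminescent adenylate kinase detection reagent | timing = 4 h at 37 °C static, read 1 h later | dosing = single dose | controls = Clomiphene as positive lysis control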
Hits are given with their value; i = inactive; ? = inconclusive; nt = no result given; [ ] = dose if it differs, or a comment. A selection: hits, their analogues and other compounds. The true share with any hit is near 2.4%.

SMILES | Env fusion inh | miR122 inh | dFosB act | Rtt109 HAT inh | INS-1E GSIS act | Cneo AK release
O=C(N/C(=C\c1ccccc1)C(=O)N1CCN(CCO)CC1)c1ccccc1 | 79 | i | i | i | i | i
CCc1cnc(N2[C@H](C#N)[C@@H](c3ccccc3C3=CCCC3)[C@@H]2CO)s1 | nt | nt | nt | nt | i | nt
CC(=O)N1[C@@H]2Cn3c(ccc(-c4ccccc4)c3=O)[C@H]1[C@@H](C(=O)NCCCN1CCOCC1)[C@@H]2CO | nt | nt | nt | nt | i | nt
Cc1c(C(=O)OCC(=O)NCc2ccco2)oc2ccccc12 | nt | i | i | i | i | i
CO[C@H]1CN(C)C(=O)c2cc(NC(=O)C3CCOCC3)ccc2OC[C@@H](C)NC[C@H]1C | i | i | nt | nt | i | 106.7
COc1cc(/C=N/NS(=O)(=O)c2ccc(C)cc2)ccc1OCc1cccc(C(=O)O)c1 | 72 | i | i | i | i | i
CCCc1nc2c(=O)n(C)c(=O)nc-2n(C)n1 | 69.1 | i | i | i | i | i
C[C@@H]1CCCCO[C@@H](CN(C)C(=O)Nc2ccc3c(c2)OCO3)[C@@H](C)CN([C@H](C)CO)C(=O)c2cc(NC(=O)Nc3cccc4ccccc34)ccc2O1 | i | i | nt | nt | i | 105
CCCNC(=O)Nc1ccc2c(c1)C(=O)N(C)C[C@H](OC)[C@H](C)CN(CCC)[C@H](C)CO2 | i | nt | nt | nt | i | i
CC(C)NC(=O)N(C)C[C@H]1Oc2ncccc2C(=O)N(C)C[C@@H]1C | nt | nt | nt | nt | i | nt
COC(=O)CSc1nc2cc(OC)ccc2cc1C#N | i | i | i | i | nt | i
O=C(CN1C(=O)S/C(=C\c2ccc(F)cc2)C1=O)NC1C=CS(=O)(=O)C1 (stereo not given) | i | i | i | ? | i | i
CNC(=O)CSc1nc2cccnc2n1-c1ccc(F)cc1 | i | i | i | i | 78.4 | i
CC1(C(=O)NS(=O)(=O)c2ccc(Cl)s2)CCN1C(=O)C1(c2ccccc2)CCCC1 (stereo not given) | i | i | nt | nt | 111.5 | i
CC(C)Cn1c(N)c(C(=O)CSc2ccc3c(c2)OCCO3)c(=O)n(C)c1=O | 98.1 | i | i | i | nt | i
O=C(Nc1cccc(C(F)(F)F)c1)c1csc([C@@H]2O[C@H](CO)[C@@H](O)[C@H]2O)n1 | i | i | nt | nt | 80 | i
CO[C@@H]1CN(C)C(=O)c2ccc(NS(=O)(=O)c3cccc(F)c3)cc2OC[C@H](C)NC[C@H]1C | i | i | nt | nt | i | i
CCNC(=O)C[C@@H]1C=C[C@H](NS(=O)(=O)c2ccc(F)cc2)[C@H](CO)O1 | i | i | nt | nt | i | i
CCCCNC(=O)C(COCc1ccccc1)OC(=O)c1ccccc1 (stereo not given) | i | nt | nt | nt | nt | i
CN1C(=O)c2cc(NC(=O)c3cscn3)ccc2OC[C@H]2O[C@H](CC(=O)NCc3ccc(Cl)c(Cl)c3)CC[C@H]21 | 68[16.7 µM] | i | nt | nt | i | i
CC1(C(=O)NS(=O)(=O)c2ccccc2Cl)CCN1C(=O)C1(c2ccccc2)CCCC1 (stereo not given) | i | nt | nt | nt | 92.2 | i
CCC(=O)N1CC2(CCN(S(C)(=O)=O)CC2)c2c(n(C)c3cc(OC)ccc23)[C@H]1CO | nt | nt | nt | nt | i | nt
C[C@H](CO)N1C[C@H](C)[C@@H](CN(C)Cc2ccc(C(F)(F)F)cc2)OCCCC[C@H](C)Oc2ccc(NS(=O)(=O)c3ccc(Cl)cc3)cc2C1=O | 55.0[16.7 µM] | i | nt | nt | i | i
CCOC(=O)N1CCN(S(=O)(=O)c2ccc3c4c(cccc24)C(=O)N3)CC1 | i | i | i | i | 42 | i
Cc1c(Cl)c([N+](=O)[O-])nn1CC(=O)NCc1cccnc1 | i | i | i | i | i | nt
SMILES | Env fusion inh | miR122 inh | dFosB act | Rtt109 HAT inh | INS-1E GSIS act | Cneo AK release
CC=Cc1ccc2n(c1=O)C[C@@H]1[C@@H](CO)[C@H](C(=O)NC3CCCC3)N[C@H]21 (mixture of isomers) | nt | nt | nt | nt | i | nt
N#Cc1ccc(-c2ccc([C@H]3[C@H](CO)N4CCCCN(S(=O)(=O)c5ccccc5)C[C@@H]34)cc2)cc1 | nt | i | nt | nt | i | i
CC(C)NC(=O)NCC[C@@H]1CC[C@@H](NC(=O)CN(C)C)[C@@H](CO)O1 | i | i | nt | nt | i | 96.7
COc1ccc(C2=NS(=O)(=O)N(C)C(C(=O)NCc3cccs3)=C2)cc1OC | i | i | i | i | i | i
COc1cccc(-c2cn(CC[C@@H]3CC[C@@H](NS(=O)(=O)Cc4ccccc4)[C@H](CO)O3)nn2)c1 | i | i | nt | nt | i | i
CC(C)c1nc2oc3c(NCc4cccnc4)ncnc3c2c2c1CCC2 | i | i | i | i | nt | i
C[C@@H]1CN([C@@H](C)CO)C(=O)c2cc(NC(=O)Nc3ccc4c(c3)OCO4)ccc2O[C@@H](C)CCCCO[C@@H]1CN(C)C(=O)Cc1ccccc1 | i | i | nt | nt | i | i
COC(=O)CN(C(=S)Nc1ccccc1)C1CC(=O)N(c2ccc(OC)cc2)C1=O (stereo not given) | nt | i | i | ? | nt | nt
CCCCNS(=O)(=O)c1ccc(NC(=O)Cc2ccccc2[N+](=O)[O-])cc1 | i | nt | i | 53 | i | nt
CN1C(=O)c2cc(NC(=O)c3ccc(F)c(F)c3)ccc2OC[C@H]2O[C@@H](CC(=O)O)CC[C@H]21 | i | i | nt | nt | i | i
O=C1N(c2ccccc2)c2ccccc2C1(O)C(F)(F)F (stereo not given) | i | nt | i | i | i | i
CCN1CCN(C(=O)c2ccc3c(c2)c(C)c(C)n3Cc2ccccc2)CC1 | i | i | i | i | i | i
C[C@H]1CN([C@@H](C)CO)C(=O)c2cc(-c3cncnc3)cnc2O[C@H]1CN(C)C(=O)c1ccccc1F | i | i | nt | nt | i | 90
Cc1ccsc1C1Nc2ccc3ncccc3c2C2=C1C(=O)CC(C)(C)C2 (stereo not given) | i | 95 | i | i | i | i
CC(C)NC(=O)Nc1ccc2c(c1)C(=O)N([C@@H](C)CO)C[C@@H](C)[C@H](CN(C)C(=O)Cc1ccccc1)OCCCC[C@@H](C)O2 | i | i | nt | nt | i | 95
Cc1ccc(S(=O)(=O)Nc2cccc3c2O[C@H](CN(C)S(=O)(=O)c2ccccc2)[C@@H](C)CN([C@H](C)CO)C3=O)cc1 | i | i | nt | nt | i | i
Cc1noc(C)c1S(=O)(=O)Nc1ccc2c(c1)CC(=O)N([C@@H](C)CO)C[C@H](C)[C@H](CN(C)S(=O)(=O)c1cn(C)cn1)O2 | i | i | nt | nt | i | i
Cc1ccnc(NS(=O)(=O)c2ccc(NC(=O)c3ccccc3F)cc2)n1 | i | i | i | i | i | i
